This note sets out measurements from ChEMBL document CHEMBL4330171, “Characterization of the Biosynthetic Gene Cluster for the Antibiotic Armeniaspirols in Streptomyces armeniacus” (2019).

One experiment has as its system Shigella dysenteriae. Briefly: Antibacterial activity against Shigella dysenteriae ATCC 13313 after 24 hrs by broth microdilution assay. The format is functional, organism-based. A general note: Broth dilution looks for growth in wells or tubes with falling amounts of substance.
The subject of experiment [1] is Staphylococcus aureus. Briefly: Antibacterial activity against Staphylococcus aureus Newman after 24 hrs by broth microdilution assay. The format is functional. In short, it runs like this: (§1)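 Twofold serial dilutions in LB broth, inoculated to a final 1 × 10^5 to 3 × 10^5 CFU/mL. Incubation at 37 °C for 24 h. MIC read visually as the lowest concentration giving no turbidity.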

The subject of the next experiment is Bacillus subtilis. Briefly: Antibacterial activity against Bacillus subtilis 168 after 24 hrs by broth microdilution assay. The class given is functional. The settings on record: subsp. subtilis str. 168, 24 h. In short, it runs like this: as §1
In the next experiment the test system is Klebsiella pneumoniae. Briefly: Antibacterial activity against Klebsiella pneumoniae ATCC 35657 after 24 hrs by broth microdilution assay. The format is functional, organism-based. An outline of the steps: as §1
Another experiment concerns Escherichia coli. Briefly: Antibacterial activity against Escherichia coli MG1655 after 24 hrs by broth microdilution assay. The format is functional, organism-based. The settings on record: K-12 substr. MG1655. In short, it runs like this:
as §1

Another experiment relates to Pseudomonas aeruginosa. Briefly: Antibacterial activity against Pseudomonas aeruginosa PAO1 after 24 hrs by broth microdilution assay. The class given is functional, organism-based. An outline of the steps:
as §1

The subject of a further experiment is Acinetobacter baumannii. Briefly: Antibacterial activity against Acinetobacter baumannii ATCC 19606 after 24 hrs by broth microdilution assay. The format is functional, organism-based. The note with it: ATCC 19606 = CIP 70.34 = JCM 6841. In short, it runs like this: as §1
Experiment [2] deals with Staphylococcus aureus. Briefly: Antibacterial activity against methicillin-resistant Staphylococcus aureus USA300 after 24 hrs by broth microdilution assay. The format is functional. The note with it: USA300, 24 h.
Another experiment relates to Enterococcus faecalis. Briefly: Antibacterial activity against Enterococcus faecalis FA2-2 after 24 hrs by broth microdilution assay. The format is functional. In short, it runs like this:
as §1

The test system of a further experiment is Enterococcus faecium. Briefly: Antibacterial activity against Enterococcus faecium ATCC 19434 after 24 hrs by broth microdilution assay. The format is functional. The settings on record: ATCC 19434, 24 h. An outline of the steps:
as §1

The subject of a further experiment is Salmonella typhimurium. Briefly: Antibacterial activity against Salmonella typhimurium ATCC 14028 after 24 hrs by broth microdilution assay. The class given is functional, organism-based. The note with it: Salmonella enterica subsp. enterica serovar Typhimurium. An outline of the steps:
as §1

Converted amounts (≈) assume the structure as drawn. The source made the active and inactive calls. No cut-off for these calls is given here.

In general, MIC refers to the least concentration at which growth counts as inhibited. Low readings indicate inhibition by little substance, high ones a need for much substance. Consider `CCCCCCc1c(O)ccc2c1O[C@@]1(C=C(Cl)C(=O)N1)C2=O`, for which the outcome in the experiment on Shigella dysenteriae, in the experiment with Klebsiella pneumoniae, in the experiment on Escherichia coli, in the experiment on Pseudomonas aeruginosa, in the experiment with Acinetobacter baumannii and in the experiment with Salmonella typhimurium was inactive. The MIC with Staphylococcus aureus [1], in the experiment with Bacillus subtilis, with Staphylococcus aureus [2], against Enterococcus faecalis and in the experiment with Enterococcus faecium was more than 32 mg/L in each case.

Take `CC[C@H](C)CCCc1c(O)ccc2c1O[C@@]1(C=C(Cl)C(=O)N1)C2=O`: the outcome in the experiment with Shigella dysenteriae, in the experiment with Klebsiella pneumoniae, with Escherichia coli, with Pseudomonas aeruginosa, in the experiment on Acinetobacter baumannii and with Salmonella typhimurium was inactive. Further, the MIC in the experiment with Staphylococcus aureus [1] was more than 32 mg/L; with Bacillus subtilis, 16 mg/L (≈ 45.7 µM); in the experiment with Staphylococcus aureus [2], more than 32 mg/L; in the experiment on Enterococcus faecalis, more than 32 mg/L; in the experiment on Enterococcus faecium, more than 32 mg/L.

Turning to `CCCCCCc1c(O)ccc2c1O[C@]1(C2=O)C(Cl)=C(Cl)C(=O)N1C` [ARMENIASPIROLE A], the result with Shigella dysenteriae, in the experiment on Klebsiella pneumoniae, in the experiment on Escherichia coli, in the experiment on Pseudomonas aeruginosa, with Acinetobacter baumannii and in the experiment on Salmonella typhimurium was inactive. Besides, the MIC in the experiment on Staphylococcus aureus [1] is 0.5 mg/L (≈ 1.3 µM); against Bacillus subtilis, 2 mg/L (≈ 5.2 µM); against Staphylococcus aureus [2] it was 0.5 mg/L (≈ 1.3 µM); against Enterococcus faecalis, 16 mg/L (≈ 41.6 µM); against Enterococcus faecium, more than 32 mg/L.

Turning to `CCCCCCc1c(O)ccc(C(=O)c2cc(Cl)c(Cl)[nH]2)c1O`, the outcome with Shigella dysenteriae, in the experiment on Klebsiella pneumoniae, with Escherichia coli, with Pseudomonas aeruginosa, in the experiment with Acinetobacter baumannii and with Salmonella typhimurium was inactive. Besides, the MIC against Staphylococcus aureus [1] is 1 mg/L (≈ 2.81 µM); in the experiment with Bacillus subtilis, 0.5 mg/L (≈ 1.4 µM); in the experiment with Staphylococcus aureus [2] it was 1 mg/L (≈ 2.81 µM); in the experiment with Enterococcus faecalis, 2 mg/L (≈ 5.61 µM); in the experiment on Enterococcus faecium, 2 mg/L (≈ 5.61 µM).

`CC(C)CCCc1c(O)ccc2c1O[C@@]1(C=C(Cl)C(=O)N1C)C2=O`: the result in the experiment on Shigella dysenteriae, in the experiment with Klebsiella pneumoniae, in the experiment on Escherichia coli, in the experiment with Pseudomonas aeruginosa, in the experiment with Acinetobacter baumannii and in the experiment with Salmonella typhimurium was inactive. In addition, the MIC against Staphylococcus aureus [1] is 4 mg/L (≈ 11.4 µM); in the experiment with Bacillus subtilis, 16 mg/L (≈ 45.7 µM); against Staphylococcus aureus [2], 16 mg/L (≈ 45.7 µM); in the experiment with Enterococcus faecalis it was more than 32 mg/L; in the experiment with Enterococcus faecium, more than 32 mg/L.

As for `CC(C)CCCc1c(O)ccc(C(=O)c2cc(Cl)c(Cl)[nH]2)c1O`, the outcome in the experiment on Shigella dysenteriae, in the experiment on Klebsiella pneumoniae, in the experiment on Escherichia coli, with Pseudomonas aeruginosa, in the experiment with Acinetobacter baumannii and in the experiment with Salmonella typhimurium was inactive. The MIC worked out at 1 mg/L (≈ 2.81 µM) against Staphylococcus aureus [1]; 0.5 mg/L (≈ 1.4 µM) with Bacillus subtilis; 1 mg/L (≈ 2.81 µM) in the experiment with Staphylococcus aureus [2]; 8 mg/L (≈ 22.5 µM) in the experiment on Enterococcus faecalis; 2 mg/L (≈ 5.61 µM) against Enterococcus faecium.

For the compound `CC(C)CCCc1c(O)ccc2c1O[C@]1(NC(=O)C(Cl)=C1Cl)C2=O`, the result with Shigella dysenteriae, in the experiment on Klebsiella pneumoniae, with Escherichia coli, in the experiment with Pseudomonas aeruginosa, with Acinetobacter baumannii and in the experiment with Salmonella typhimurium was inactive. Moreover, the minimum inhibitory concentration (MIC) with Staphylococcus aureus [1] was 8 mg/L (≈ 21.6 µM); in the experiment with Bacillus subtilis, 16 mg/L (≈ 43.2 µM); in the experiment with Staphylococcus aureus [2], 16 mg/L (≈ 43.2 µM); against Enterococcus faecalis it was more than 32 mg/L; in the experiment on Enterococcus faecium it was more than 32 mg/L.

As for `CC(C)CCCc1c(O)ccc2c1O[C@@]1(C=C(Cl)C(=O)N1)C2=O`, the outcome in the experiment with Shigella dysenteriae, in the experiment with Klebsiella pneumoniae, with Escherichia coli, in the experiment with Pseudomonas aeruginosa, in the experiment on Acinetobacter baumannii and in the experiment with Salmonella typhimurium was inactive. Also, the MIC against Staphylococcus aureus [1], against Bacillus subtilis, in the experiment on Staphylococcus aureus [2], against Enterococcus faecalis and with Enterococcus faecium was more than 32 mg/L in each case.

Turning to `CC[C@H](C)CCCc1c(O)ccc2c1O[C@]1(C2=O)C(Cl)=C(Cl)C(=O)N1C` [ARMENIASPIROLE C], the result in the experiment with Shigella dysenteriae, in the experiment with Klebsiella pneumoniae, in the experiment on Escherichia coli, in the experiment on Pseudomonas aeruginosa, in the experiment with Acinetobacter baumannii and in the experiment on Salmonella typhimurium was inactive. The MIC in the experiment on Staphylococcus aureus [1] is 0.5 mg/L (≈ 1.26 µM); in the experiment on Bacillus subtilis, 2 mg/L (≈ 5.02 µM); in the experiment on Staphylococcus aureus [2] it was 0.5 mg/L (≈ 1.26 µM); against Enterococcus faecalis it was more than 32 mg/L; against Enterococcus faecium it was more than 32 mg/L.

Regarding `CC[C@H](C)CCCc1c(O)ccc2c1O[C@]1(NC(=O)C(Cl)=C1Cl)C2=O`, the result in the experiment with Shigella dysenteriae, in the experiment on Klebsiella pneumoniae, in the experiment with Escherichia coli, in the experiment with Pseudomonas aeruginosa, in the experiment with Acinetobacter baumannii and in the experiment with Salmonella typhimurium was inactive. In addition, the MIC against Staphylococcus aureus [1] is 8 mg/L (≈ 20.8 µM); with Bacillus subtilis, 8 mg/L (≈ 20.8 µM); with Staphylococcus aureus [2], 8 mg/L (≈ 20.8 µM); against Enterococcus faecalis, 32 mg/L (≈ 83.3 µM); against Enterococcus faecium, 32 mg/L (≈ 83.3 µM).

With `CC[C@H](C)CCCc1c(O)ccc2c1O[C@@]1(C=C(Cl)C(=O)N1C)C2=O`, the outcome in the experiment on Shigella dysenteriae, in the experiment with Klebsiella pneumoniae, in the experiment on Escherichia coli, in the experiment on Pseudomonas aeruginosa, with Acinetobacter baumannii and with Salmonella typhimurium was inactive. Moreover, the MIC with Staphylococcus aureus [1] was 2 mg/L (≈ 5.5 µM); in the experiment on Bacillus subtilis it was 8 mg/L (≈ 22 µM); in the experiment with Staphylococcus aureus [2] it was 8 mg/L (≈ 22 µM); against Enterococcus faecalis, more than 32 mg/L; in the experiment on Enterococcus faecium, more than 32 mg/L.

As to `CC[C@H](C)CCCc1c(O)ccc(C(=O)c2cc(Cl)c(Cl)[nH]2)c1O`, the outcome with Shigella dysenteriae, with Klebsiella pneumoniae, with Escherichia coli, with Pseudomonas aeruginosa, in the experiment with Acinetobacter baumannii and in the experiment on Salmonella typhimurium was inactive. Moreover, the MIC stood at 1 mg/L (≈ 2.7 µM) against Staphylococcus aureus [1]; 0.5 mg/L (≈ 1.35 µM) against Bacillus subtilis; 2 mg/L (≈ 5.4 µM) in the experiment with Staphylococcus aureus [2]; 8 mg/L (≈ 21.6 µM) against Enterococcus faecalis; 2 mg/L (≈ 5.4 µM) in the experiment on Enterococcus faecium.

On to `CN[C@H](CC(C)C)C(=O)N[C@H]1C(=O)N[C@@H](CC(N)=O)C(=O)N[C@H]2C(=O)N[C@H]3C(=O)N[C@H](C(=O)N[C@H](C(=O)O)c4cc(O)cc(O)c4-c4cc3ccc4O)[C@H](O)c3ccc(c(Cl)c3)Oc3cc2cc(c3O[C@@H]2O[C@H](CO)[C@@H](O)[C@H](O)[C@H]2O[C@H]2C[C@](C)(N)[C@H](O)[C@H](C)O2)Oc2ccc(cc2Cl)[C@H]1O` [VANCOMYCIN], for which the results for the MIC against Bacillus subtilis and in the experiment on Enterococcus faecalis were 0.25 mg/L (≈ 0.173 µM) and 2 mg/L (≈ 1.38 µM), respectively.

With `CCCCCCc1c(O)ccc2c1O[C@]1(NC(=O)C(Cl)=C1Cl)C2=O`, the outcome in the experiment with Shigella dysenteriae, with Klebsiella pneumoniae, in the experiment with Escherichia coli, in the experiment with Pseudomonas aeruginosa, in the experiment with Acinetobacter baumannii and in the experiment on Salmonella typhimurium was inactive. Besides, the MIC was 8 mg/L (≈ 21.6 µM) in the experiment with Staphylococcus aureus [1]; 8 mg/L (≈ 21.6 µM) in the experiment with Bacillus subtilis; 16 mg/L (≈ 43.2 µM) against Staphylococcus aureus [2]; more than 32 mg/L in the experiment with Enterococcus faecalis; 32 mg/L (≈ 86.4 µM) with Enterococcus faecium.

With `CC(C)CCCc1c(O)ccc2c1O[C@]1(C2=O)C(Cl)=C(Cl)C(=O)N1C` [ARMENIASPIROLE B], the result in the experiment with Shigella dysenteriae, in the experiment on Klebsiella pneumoniae, in the experiment with Escherichia coli, in the experiment on Pseudomonas aeruginosa, with Acinetobacter baumannii and with Salmonella typhimurium was inactive. The MIC was 0.5 mg/L (≈ 1.3 µM) against Staphylococcus aureus [1]; 4 mg/L (≈ 10.4 µM) against Bacillus subtilis; 2 mg/L (≈ 5.2 µM) in the experiment on Staphylococcus aureus [2]; 32 mg/L (≈ 83.3 µM) against Enterococcus faecalis; more than 32 mg/L in the experiment on Enterococcus faecium.

As for `CCCCCCc1c(O)ccc2c1O[C@@]1(C=C(Cl)C(=O)N1C)C2=O`, the outcome with Shigella dysenteriae, in the experiment with Klebsiella pneumoniae, with Escherichia coli, in the experiment on Pseudomonas aeruginosa, in the experiment on Acinetobacter baumannii and with Salmonella typhimurium was inactive. Further, the minimum inhibitory concentration (MIC) was 4 mg/L (≈ 11.4 µM) against Staphylococcus aureus [1]; 8 mg/L (≈ 22.9 µM) in the experiment with Bacillus subtilis; 8 mg/L (≈ 22.9 µM) in the experiment with Staphylococcus aureus [2]; more than 32 mg/L against Enterococcus faecalis; more than 32 mg/L against Enterococcus faecium.
